Series [1] has as its system Respiratory syncytial virus. The series is described as follows: Antiviral activity against plaque picked RSV604-resistant RSV RSS from passage 2 in human Hep2 cells by plaque reduction assay. The following applies: HEp-2. It is filed as functional, organism-based. In short, it runs like this:
(§1)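 HEp-2 monolayers in six-well plates infected with 0.2 ml of 500 PFU/ml virus. After 2 h, overlaid with DMEM, 2% FBS, 0.6% agarose plus compound dilution series. Incubated 5 days, formaldehyde-fixed, plaques stained with methylene blue or immunostained and counted. Activity expressed as percent of plaques in untreated infected wells.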
(In a plaque reduction assay, fewer plaques than in the control indicate reduced infectivity or spread.)

In series [2] the test system is Respiratory syncytial virus. The series is described as follows: Antiviral activity against RSV RSS infected human Hep2 cells assessed as reduction of viral antigen synthesis after 3 days by ELISA. It is filed as functional, organism-based. The following applies: HEp-2, 72 h. In short, it runs like this:
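HEp-2 cells seeded at 5 × 10³ per well in DMEM/10% FBS for 24 h, infected with RSV RSS at MOI about 0.02, serial compound dilutions for 3 days. Cells fixed and permeabilised in methanol-acetone, blocked in milk-Tween. Probed with mouse anti-RSV monoclonal then HRP anti-mouse. Developed with o-phenylenediamine/H2O2, absorbance […].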
(In an ELISA, binding on a coated surface is turned into a signal by an enzyme label.)

The subject of series [3] is Respiratory syncytial virus. Kind of series: Antiviral activity against RSV RSS infected human Hep2 cells after 5 days by plaque reduction assay. It is filed as functional, organism-based. The conditions noted are these: HEp-2, 120 h. In short, it runs like this:
as §1

Series [4] in a line: Cytotoxicity against RSV RSS infected human Hep2 cells after 6 days by XTT assay. It counts as cell-based, HEp-2.
Series [5] relates to Respiratory syncytial virus. Kind of series: Antiviral activity against RSV B infected human Hep2 cells after 5 days by plaque reduction assay. It counts as functional, organism-based. The following applies: HEp-2, 120 h. The procedure, abridged:
as §1

The subject of series [6] is Respiratory syncytial virus. The series is described as follows: Antiviral activity against DMSO-passaged wild type RSV RSS infected human Hep2 cells by plaque reduction assay. It is filed as functional, organism-based. The following applies: HEp-2. In short, it runs like this:
as §1

Series [7] has as its system Respiratory syncytial virus. The series is described as follows: Antiviral activity against RSV RSS infected human Hep2 cells assessed as inhibition of virus-induced cell death after 6 days by XTT assay. It counts as functional, organism-based. The following applies: HEp-2, 144 h. The procedure, abridged:
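HEp-2 cells seeded at 4 × 10³ per well in DMEM with 10% FBS, infected next day with RSV RSS dosed to give about 80% cytopathic effect by day 6. Serial compound dilutions (top 10 μM, 0.5% DMSO) present throughout. Viability read by XTT reduction after 6 days. EC50 taken as 50% reduction in virus-induced cell death.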
On the technique in general: Tetrazolium assays rely on reduction of a dye to a coloured formazan, in cell work by metabolically active cells.

The test system of series [8] is Respiratory syncytial virus. Kind of series: Antiviral activity against RSV Long infected human Hep2 cells after 5 days by plaque reduction assay. It counts as functional, organism-based. The conditions noted are these: HEp-2, 120 h. The procedure, abridged:
as §1

Series [9] has as its system Respiratory syncytial virus. Kind of series: Drug resistance, ratio of EC50 for plaque picked RSV604-resistant RSV RSS from passage 2 to EC50 for DMSO-passaged wild type RSV RSS. It is filed as functional.
Series [10] can be described thus: Therapeutic index, CC50 for human Hep2 cells to EC50 for RSV RSS. It is filed as cell-based, HEp-2. The following applies: read-out: Ratio CC50/EC50. In short, it runs like this: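 Ratio of CC50 from uninfected HEp-2 XTT control plates to EC50 from RSV RSS-infected XTT plates, both read after 6 days.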
For series [11], the system named is Respiratory syncytial virus. The series is described as follows: Antiviral activity against RSV A2 infected human Hep2 cells after 5 days by plaque reduction assay. The following applies: A2, HEp-2, 120 h. It counts as functional, organism-based. In short, it runs like this: as §1
For series [12], the system named is Respiratory syncytial virus. The series is described as follows: Antiviral activity against plaque picked A-33903-resistant RSV RSS from passage 2 in human Hep2 cells by plaque reduction assay. It counts as functional, organism-based. The following applies: HEp-2. The procedure, abridged:
as §1

Series [13] concerns Respiratory syncytial virus. Kind of series: Drug resistance, ratio of EC50 for plaque picked A-33903-resistant RSV RSS from passage 2 to EC50 for DMSO-passaged wild type RSV RSS. It counts as functional.
Series [14] is described as follows: Cytotoxicity against RSV RSS infected human Hep2 cells up to 50 uM after 6 days by XTT assay. It counts as cell-based. The conditions noted are these: hep-2, 144 h. In short, it runs like this: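 Uninfected cell-control plates run in parallel with the RSV XTT assay. HEp-2 cells at 4 × 10³ per well in DMEM/10% FBS, serial compound dilutions with 0.5% DMSO, 6 days. Viability by XTT. CC50 is the concentration giving 50% compound-induced cell death.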

This note sets out measurements from ChEMBL document CHEMBL1143412, “RSV604, a novel inhibitor of respiratory syncytial virus replication” (Antimicrob Agents Chemother, 2007).

In general, EC50 refers to the concentration that produces a half-maximal response. Usually CC50 stands for the concentration giving 50% cytotoxicity. A higher CC50 goes with lower toxicity to the cells.

For the compound `COc1cc(S(C)(=O)=O)ccc1C(=O)N[C@H]1N=C(c2ccccc2)c2ccccc2NC1=O`, the EC50 was found to be 16.9 µM in [1]; 1.3 µM in series [2]; 0.5 µM in [3]; 0.43 µM in series [5]; 0.4 µM in [6]; 0.5 µM in series [7]. The compound further came in with an EC50 in series [8] of 0.39 µM. Also, in series [4], the CC50 at 144 h was more than 50 µM. Also, the “fold change (FC)” value in series [9] is 42.3. The selectivity ratio in series [10] is more than 100.

Take `CC(=O)NC1N=C(c2ccccc2)c2ccccc2NC1=O` (centres undefined): the EC50 in series [1] is more than 100 µM; in [2], 10.1 µM; in [3], 9.7 µM; in series [5], 3.5 µM; in series [11] it was 15.1 µM; in series [6], 8.1 µM. The EC50 in series [12] was 27.6 µM; in series [7], 9.6 µM; in series [8], 7.2 µM. Moreover, in series [4], the CC50 at 144 h is more than 50 µM. The “fold change (FC)” value in series [13] was 3.1; in series [9], more than 12.3. Also, the selectivity ratio in series [10] is more than 5. For the same compound, the Activity entry in series [14] was “Non-toxic”.
